Experimental data published in ChEMBL document CHEMBL5058577, “EUbOPEN Chemogenomics Library 2 (Multiplex)” (2022).

System: HEK-293T
Test: Multiplex assay against HEK293T
Type: toxicity, cell-based
Conditions: human
How it was run: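 Per cents of healthy-nucleus cells form the tubulin, mitochondrial-mass and membrane-permeability phenotype values. Live cells were stained at seeding with Hoechst33342, BioTracker Green Microtubule Cytoskeleton Dye, MitoTracker Red and Annexin V Alexa Fluor 680. After compound addition they were imaged on a CQ1 microscope at 37°C and 5% CO2, and CellPathfinder machine-learning gating split them into Hoechst high-intensity objects or normal cells, normal cells into healthy, pyknosed or fragmented nuclei, and pyknosed cells into mitotic or apoptotic.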

[1] = 12 h, 1 µM, compound concentration 1 uM, replicate 1
[2] = 12 h, 1 µM, compound concentration 1 uM, replicate 2
[3] = 12 h, 10 µM, compound concentration 10 uM, replicate 1
[4] = 12 h, 10 µM, compound concentration 10 uM, replicate 2
[5] = 24 h, 1 µM, compound concentration 1 uM, replicate 1
[6] = 24 h, 1 µM, compound concentration 1 uM, replicate 2
[7] = 24 h, 10 µM, compound concentration 10 uM, replicate 1
[8] = 24 h, 10 µM, compound concentration 10 uM, replicate 2
[9] = 48 h, 1 µM, compound concentration 1 uM, replicate 1
[10] = 48 h, 1 µM, compound concentration 1 uM, replicate 2
[11] = 48 h, 10 µM, compound concentration 10 uM, replicate 1
[12] = 48 h, 10 µM, compound concentration 10 uM, replicate 2

CN[C@@H](C)C(=O)N[C@H](C(=O)N1CCC[C@H]1C(=O)Nc1snnc1-c1ccccc1)C1CCCCC1 [GDC-0152]
Population Apoptotic (%) [1]: 31%
Population Fragmented Nuclei (%) [1]: 5%
Population Healthy Nuclei (%) [1]: 78%
Population Hoechst High Intensity Objects (%) [1]: 5%
Population Membrane Permeable-Phenotype (%) [1]: 0%
Population Mitochondria Different-Phenotype (%) [1]: 41%
Population Mitotic Cells (%) [1]: 68%
Population Normal (%) [1]: 94%
Population Pyknosed Nuclei (%) [1]: 15%
Population Tubulin-Different-Phenotype (%) [1]: 35%
Total Cell Count [1]: 444
Population Apoptotic (%) [2]: 60%
Population Healthy Nuclei (%) [2]: 79%
Population Hoechst High Intensity Objects (%) [2]: 7%
Population Mitochondria Different-Phenotype (%) [2]: 62%
Population Mitotic Cells (%) [2]: 39%
Population Normal (%) [2]: 92%
Population Pyknosed Nuclei (%) [2]: 14%
Population Tubulin-Different-Phenotype (%) [2]: 26%
Total Cell Count [2]: 314
Population Apoptotic (%) [3]: 50%
Population Fragmented Nuclei (%) [3]: 6%
Population Healthy Nuclei (%) [3]: 73%
Population Hoechst High Intensity Objects (%) [3]: 13%
Population Membrane Permeable-Phenotype (%) [3]: 0%
Population Mitochondria Different-Phenotype (%) [3]: 78%
Population Mitotic Cells (%) [3]: 49%
Population Normal (%) [3]: 86%
Population Pyknosed Nuclei (%) [3]: 20%
Population Tubulin-Different-Phenotype (%) [3]: 78%
Total Cell Count [3]: 362
Population Apoptotic (%) [4]: 72%
Population Fragmented Nuclei (%) [4]: 7%
Population Hoechst High Intensity Objects (%) [4]: 20%
Population Mitochondria Different-Phenotype (%) [4]: 89%
Population Mitotic Cells (%) [4]: 28%
Population Normal (%) [4]: 80%
Population Pyknosed Nuclei (%) [4]: 18%
Population Tubulin-Different-Phenotype (%) [4]: 72%
Total Cell Count [4]: 330
Population Apoptotic (%) [5]: 30%
Population Fragmented Nuclei (%) [5]: 8%
Population Healthy Nuclei (%) [5]: 80%
Population Hoechst High Intensity Objects (%) [5]: 4%
Population Membrane Permeable-Phenotype (%) [5]: 1%
Population Mitochondria Different-Phenotype (%) [5]: 28%
Population Mitotic Cells (%) [5]: 69%
Population Normal (%) [5]: 95%
Population Pyknosed Nuclei (%) [5]: 10%
Population Tubulin-Different-Phenotype (%) [5]: 23%
Total Cell Count [5]: 601
Population Apoptotic (%) [6]: 38%
Population Fragmented Nuclei (%) [6]: 5%
Population Healthy Nuclei (%) [6]: 82%
Population Hoechst High Intensity Objects (%) [6]: 6%
Population Membrane Permeable-Phenotype (%) [6]: 0%
Population Mitochondria Different-Phenotype (%) [6]: 53%
Population Mitotic Cells (%) [6]: 61%
Population Normal (%) [6]: 93%
Population Pyknosed Nuclei (%) [6]: 12%
Population Tubulin-Different-Phenotype (%) [6]: 22%
Total Cell Count [6]: 387
Population Apoptotic (%) [7]: 45%
Population Fragmented Nuclei (%) [7]: 10%
Population Healthy Nuclei (%) [7]: 71%
Population Hoechst High Intensity Objects (%) [7]: 7%
Population Membrane Permeable-Phenotype (%) [7]: 0%
Population Mitochondria Different-Phenotype (%) [7]: 74%
Population Mitotic Cells (%) [7]: 54%
Population Normal (%) [7]: 92%
Population Pyknosed Nuclei (%) [7]: 17%
Population Tubulin-Different-Phenotype (%) [7]: 69%
Total Cell Count [7]: 454
Population Apoptotic (%) [8]: 60%
Population Fragmented Nuclei (%) [8]: 12%
Population Healthy Nuclei (%) [8]: 68%
Population Hoechst High Intensity Objects (%) [8]: 21%
Population Mitochondria Different-Phenotype (%) [8]: 80%
Population Mitotic Cells (%) [8]: 40%
Population Normal (%) [8]: 78%
Population Pyknosed Nuclei (%) [8]: 19%
Population Tubulin-Different-Phenotype (%) [8]: 58%
Total Cell Count [8]: 400
Population Apoptotic (%) [9]: 31%
Population Fragmented Nuclei (%) [9]: 12%
Population Healthy Nuclei (%) [9]: 78%
Population Hoechst High Intensity Objects (%) [9]: 4%
Population Membrane Permeable-Phenotype (%) [9]: 1%
Population Mitochondria Different-Phenotype (%) [9]: 22%
Population Mitotic Cells (%) [9]: 68%
Population Normal (%) [9]: 95%
Population Pyknosed Nuclei (%) [9]: 9%
Population Tubulin-Different-Phenotype (%) [9]: 16%
Total Cell Count [9]: 928
Population Apoptotic (%) [10]: 40%
Population Fragmented Nuclei (%) [10]: 10%
Population Healthy Nuclei (%) [10]: 82%
Population Hoechst High Intensity Objects (%) [10]: 3%
Population Mitochondria Different-Phenotype (%) [10]: 29%
Population Mitotic Cells (%) [10]: 60%
Population Normal (%) [10]: 96%
Population Pyknosed Nuclei (%) [10]: 6%
Total Cell Count [10]: 603
Population Apoptotic (%) [11]: 47%
Population Fragmented Nuclei (%) [11]: 12%
Population Healthy Nuclei (%) [11]: 73%
Population Hoechst High Intensity Objects (%) [11]: 16%
Population Membrane Permeable-Phenotype (%) [11]: 0%
Population Mitochondria Different-Phenotype (%) [11]: 74%
Population Mitotic Cells (%) [11]: 52%
Population Normal (%) [11]: 83%
Population Pyknosed Nuclei (%) [11]: 13%
Population Tubulin-Different-Phenotype (%) [11]: 55%
Total Cell Count [11]: 538
Population Apoptotic (%) [12]: 60%
Population Healthy Nuclei (%) [12]: 70%
Population Hoechst High Intensity Objects (%) [12]: 21%
Population Mitochondria Different-Phenotype (%) [12]: 76%
Population Mitotic Cells (%) [12]: 39%
Population Normal (%) [12]: 78%
Population Pyknosed Nuclei (%) [12]: 17%
Population Tubulin-Different-Phenotype (%) [12]: 52%
Total Cell Count [12]: 417
